From ChEMBL document CHEMBL4004857, “Synthesis and biological evaluation of novel pyrazolic chalcone derivatives as novel hepatocellular carcinoma therapeutics” (Eur J Med Chem, 2017)
pIC50: −log10 of the molar value. Activity calls are given as the source filed them. The calls are words filed in the database; no cut-off is given here.

Columns and labels:
[1] = test system: Huh-7; assay: Cytotoxicity against human HuH7 cells assessed as growth inhibition after 72 hrs by SRB assay; assay type: functional, cell-based; details: Huh-7, 72 h
How it was run: (§1)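 Cells seeded at 2000–3000 per well and grown 24 h at 37C, then treated in triplicate with compounds dissolved in DMSO over a 40–0.3 range for 72 h. Cells were fixed with 10% TCA for 1 h, stained with 0.4% SRB in 1% acetic acid, washed with 1% acetic acid and air-dried. Bound dye was solubilized in 10 mM Tris base and read at 515 nm. % inhibition and IC50 were calculated against DMSO-only controls.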

[2] = test system: MCF7; assay: Cytotoxicity against human MCF7 cells assessed as growth inhibition after 72 hrs by SRB assay; assay type: functional, cell-based; details: MCF7, 72 h; how it was run: as §1
[3] = test system: HCT-116; assay: Cytotoxicity against human HCT116 cells assessed as growth inhibition after 72 hrs by SRB assay; assay type: functional, cell-based; details: HCT-116, 72 h; how it was run: as §1
[4] = species on record: Homo sapiens; assay: Inhibition of tubulin polymerization (unknown origin)
[5] = test system: HepG2; assay: Cytotoxicity against human HepG2 cells assessed as growth inhibition after 72 hrs by SRB assay; assay type: functional, cell-based; details: HepG2, 72 h; how it was run: as §1
[6] = test system: Mahlavu; assay: Cytotoxicity against human Mahlavu cells assessed as growth inhibition after 72 hrs by SRB assay; assay type: functional, cell-based; how it was run: as §1
[7] = test system: SNU-475; assay: Cytotoxicity against human SNU475 cells assessed as growth inhibition after 72 hrs by SRB assay; assay type: functional, cell-based; details: SNU-475, 72 h; how it was run: as §1
[8] = test system: MCF-12A; assay: Cytotoxicity against human MCF12A cells assessed as growth inhibition after 72 hrs by SRB assay; assay type: cell-based; how it was run: as §1
[9] = test system: MRC5; assay: Cytotoxicity against human MRC5 cells assessed as growth inhibition after 72 hrs by SRB assay; assay type: cell-based; details: mrc5; how it was run: as §1
[10] = test system: Huh-7; assay: Growth inhibition of human HuH7 cells at cytotoxic IC100 measured every 10 mins for first 24 hrs and every 30 mins for remaining 48 hrs by RT-CES analysis; assay type: functional, cell-based
[11] = test system: HepG2; assay: Growth inhibition of human HepG2 cells at cytotoxic IC100 measured every 10 mins for first 24 hrs and every 30 mins for remaining 48 hrs by RT-CES analysis; assay type: functional, cell-based
[12] = test system: Mahlavu; assay: Growth inhibition of human Mahlavu cells at cytotoxic IC100 measured every 10 mins for first 24 hrs and every 30 mins for remaining 48 hrs by RT-CES analysis; assay type: functional, cell-based
[13] = test system: SNU-475; assay: Growth inhibition of human SNU475 cells at cytotoxic IC100 measured every 10 mins for first 24 hrs and every 30 mins for remaining 48 hrs by RT-CES analysis; assay type: functional, cell-based
[14] = test system: HepG2; assay: Induction of apoptosis in human HepG2 cells assessed as condensed nuclei at cytotoxic IC100 measured after 48 hrs by DAPI/Annexin-V-Fluos staining based fluorescent microscopic method; assay type: functional, cell-based
How it was run: (§2)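 Cells on coverslips were treated after 24 h in culture and stained 48 h later with Annexin-V-Fluos plus DAPI nuclear stain. Cells were then examined by fluorescence microscopy for Annexin V-positive cells with condensed nuclei.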

[15] = test system: HepG2; assay: Induction of apoptosis in human HepG2 cells assessed as condensed nuclei at cytotoxic IC100 measured after 72 hrs by light microscopic method; assay type: functional, cell-based
[16] = test system: SNU-475; assay: Induction of apoptosis in human SNU475 cells assessed as condensed nuclei at cytotoxic IC100 measured after 72 hrs by light microscopic method; assay type: functional, cell-based
[17] = test system: SNU-475; assay: Induction of apoptosis in human SNU475 cells assessed as condensed nuclei at cytotoxic IC100 measured after 48 hrs by DAPI/Annexin-V-Fluos staining based fluorescent microscopic method; assay type: functional, cell-based; how it was run: as §2
[18] = test system: SNU-475; assay: Induction of apoptosis in human SNU475 cells assessed as PARP cleavage at cytotoxic IC100 measured after 24 hrs by Western blot method; assay type: functional, cell-based
[19] = test system: HepG2; assay: Induction of apoptosis in human HepG2 cells assessed as PARP cleavage at cytotoxic IC100 measured after 24 hrs by Western blot method; assay type: functional, cell-based

COc1cc(C(=O)/C=C/c2cn(-c3ccccc3)nc2-c2ccncc2)cc(OC)c1OC
pIC50 [1]: 5.46
pIC50 [2]: 5.46
pIC50 [3]: 6.52
inhibition [4]: inactive

COc1ccc(C(=O)/C=C/c2cn(-c3ccccc3)nc2-c2ccsc2)c(OC)c1
pIC50 [1]: 5.52
pIC50 [2]: 5.05
pIC50 [3]: 5.66
inhibition [4]: inactive

COc1ccc(OC)c(C(=O)/C=C/c2cn(-c3ccccc3)nc2-c2ccsc2)c1
pIC50 [1]: 5.68
pIC50 [2]: 6.40
pIC50 [3]: 5.47
inhibition [4]: inactive

O=C(/C=C/c1cn(-c2ccccc2)nc1-c1ccncc1)c1ccc2c(c1)OCO2
pIC50 [1]: 6.40
pIC50 [2]: 6.10
pIC50 [3]: 5.28
inhibition [4]: inactive

O=C(/C=C/c1cn(-c2ccccc2)nc1-c1ccsc1)c1ccc2c(c1)OCO2
pIC50 [1]: 4.65
pIC50 [2]: 5.28
pIC50 [3]: 4.91
inhibition [4]: inactive

O=c1[nH]cc(F)c(=O)[nH]1 [FLUOROURACIL]
pIC50 [1]: 4.68
pIC50 [2]: 5.85
pIC50 [3]: 4.74

COc1ccc(C(=O)/C=C/c2cn(-c3ccccc3)nc2-c2ccsc2)c(OC)c1OC
pIC50 [1]: 5.38
pIC50 [2]: 5.13
pIC50 [3]: 5.24
inhibition [4]: inactive

O=C(/C=C/c1cn(-c2ccccc2)nc1-c1ccc2c(c1)OCO2)c1ccccn1
pIC50 [1]: 5.47
pIC50 [2]: 5.39
pIC50 [3]: 5.17
inhibition [4]: inactive

COc1ccc(C(=O)/C=C/c2cn(-c3ccccc3)nc2-c2ccc3c(c2)OCO3)c(OC)c1
pIC50 [1]: 4.72
pIC50 [2]: 4.84
pIC50 [3]: 5.07
inhibition [4]: inactive

O=C(/C=C/c1cn(-c2ccccc2)nc1-c1cccnc1)c1ccccc1
pIC50 [1]: 5.64
pIC50 [2]: 5.39
pIC50 [3]: 5.70
inhibition [4]: inactive

COc1ccc(C(=O)/C=C/c2cn(-c3ccccc3)nc2-c2ccc3c(c2)OCO3)cc1OC
pIC50 [1]: 4.81
pIC50 [2]: 4.93
pIC50 [3]: 4.94
inhibition [4]: inactive

O=C(/C=C/c1cn(-c2ccccc2)nc1-c1cccnc1)c1c[nH]c2ccccc12
pIC50 [1]: 5.49
pIC50 [2]: 5.59
pIC50 [3]: 5.19
inhibition [4]: inactive

COc1cc(C(=O)/C=C/c2cn(-c3ccccc3)nc2-c2ccsc2)cc(OC)c1OC
pIC50 [1]: 5.44
pIC50 [2]: 5.31
pIC50 [3]: 5.49
inhibition [4]: inactive

COc1cc(OC)c(C(=O)/C=C/c2cn(-c3ccccc3)nc2-c2ccncc2)c(OC)c1
pIC50 [1]: 5.59
pIC50 [2]: 5.80
pIC50 [3]: 6.22
inhibition [4]: inactive
pIC50 [5]: 5.77
pIC50 [6]: 5.96
pIC50 [7]: 5.85
pIC50 [8]: 5.09
IC50 [9]: Non-Toxic
growth inhibition (GI) [10]: Active
growth inhibition (GI) [11]: Active
growth inhibition (GI) [12]: Active
growth inhibition (GI) [13]: Active
Activity [14]: Active
Activity [15]: Active
Activity [16]: Active
Activity [17]: Active
Activity [18]: Active
Activity [19]: Active

COc1ccc(C(=O)/C=C/c2cn(-c3ccccc3)nc2-c2cccnc2)c(OC)c1OC
pIC50 [1]: 5.64
pIC50 [2]: 5.85
pIC50 [3]: 5.96
inhibition [4]: inactive

O=C(/C=C/c1cn(-c2ccccc2)nc1-c1ccc2c(c1)OCO2)c1cccnc1
pIC50 [1]: 5.47
pIC50 [2]: 5.66
pIC50 [3]: 5.42
inhibition [4]: inactive

COc1ccc(C(=O)/C=C/c2cn(-c3ccccc3)nc2-c2cccnc2)cc1OC
pIC50 [1]: 5.51
pIC50 [2]: 5.77
pIC50 [3]: 5.37
inhibition [4]: inactive

COc1ccc(C(=O)/C=C/c2cn(-c3ccccc3)nc2-c2ccncc2)c(OC)c1
pIC50 [1]: 5.36
pIC50 [2]: 5.06
pIC50 [3]: 5.36
inhibition [4]: inactive

O=C(/C=C/c1cn(-c2ccccc2)nc1-c1ccc2c(c1)OCO2)c1ccc2c(c1)OCO2
pIC50 [1]: 5.00
pIC50 [2]: 4.76
pIC50 [3]: 4.57
inhibition [4]: inactive

COc1cc(OC)c(C(=O)/C=C/c2cn(-c3ccccc3)nc2-c2ccsc2)c(OC)c1
pIC50 [1]: 5.21
pIC50 [2]: 5.57
pIC50 [3]: 5.28
inhibition [4]: inactive

COc1cc(C(=O)/C=C/c2cn(-c3ccccc3)nc2-c2ccc3c(c2)OCO3)cc(OC)c1OC
pIC50 [1]: 4.93
pIC50 [2]: 4.96
pIC50 [3]: 5.08
inhibition [4]: inactive

O=C(/C=C/c1cn(-c2ccccc2)nc1-c1ccncc1)c1ccccc1
pIC50 [1]: 5.74
pIC50 [2]: 5.47
pIC50 [3]: 5.51
inhibition [4]: inactive

O=C(/C=C/c1cn(-c2ccccc2)nc1-c1cccnc1)c1ccsc1
pIC50 [1]: 5.77
pIC50 [2]: 6.30
pIC50 [3]: 5.89
inhibition [4]: inactive

O=C(/C=C/c1cn(-c2ccccc2)nc1-c1ccsc1)c1ccccc1
pIC50 [1]: 5.33
pIC50 [2]: 5.72
pIC50 [3]: 5.29
inhibition [4]: inactive

COc1ccc(C(=O)/C=C/c2cn(-c3ccccc3)nc2-c2ccc3c(c2)OCO3)c(OC)c1OC
pIC50 [1]: 4.97
pIC50 [2]: 5.13
pIC50 [3]: 5.49
inhibition [4]: inactive

COc1cc(C(=O)/C=C/c2cn(-c3ccccc3)nc2-c2cccnc2)cc(OC)c1OC
pIC50 [1]: 5.72
pIC50 [2]: 4.84
pIC50 [3]: 5.07
inhibition [4]: inactive

O=C(/C=C/c1cn(-c2ccccc2)nc1-c1ccc2c(c1)OCO2)c1cc[nH]c1
pIC50 [1]: 5.04
pIC50 [2]: 5.00
pIC50 [3]: 4.69
inhibition [4]: inactive

O=C(/C=C/c1cn(-c2ccccc2)nc1-c1ccc2c(c1)OCO2)c1ccccc1
pIC50 [1]: 4.98
pIC50 [2]: 4.95
pIC50 [3]: 5.94
inhibition [4]: inactive

O=C(/C=C/c1cn(-c2ccccc2)nc1-c1ccncc1)c1ccsc1
pIC50 [1]: 5.66
pIC50 [2]: 5.82
pIC50 [3]: 5.96
inhibition [4]: inactive

O=C(/C=C/c1cn(-c2ccccc2)nc1-c1ccc2c(c1)OCO2)c1ccsc1
pIC50 [1]: 5.49
pIC50 [2]: 5.31
pIC50 [3]: 5.05
inhibition [4]: inactive

Nc1nc(Cl)nc2c1ncn2[C@H]1C[C@H](O)[C@@H](CO)O1 [CLADRIBINE]
pIC50 [1]: 5.74
pIC50 [2]: 5.70
pIC50 [3]: 6.52

O=C(/C=C/c1cn(-c2ccccc2)nc1-c1cccnc1)c1cc[nH]c1
pIC50 [1]: 5.48
pIC50 [2]: 5.16
pIC50 [3]: 5.13
inhibition [4]: inactive

COc1ccc(C(=O)/C=C/c2cn(-c3ccccc3)nc2-c2ccncc2)cc1OC
pIC50 [1]: 5.70
pIC50 [2]: 5.37
pIC50 [3]: 5.92
inhibition [4]: inactive

COc1ccc(C(=O)/C=C/c2cn(-c3ccccc3)nc2-c2cccnc2)c(OC)c1
pIC50 [1]: 5.62
pIC50 [2]: 5.64
pIC50 [3]: 5.89
inhibition [4]: inactive

COc1ccc(OC)c(C(=O)/C=C/c2cn(-c3ccccc3)nc2-c2ccc3c(c2)OCO3)c1
pIC50 [1]: 5.21
pIC50 [2]: 5.24
pIC50 [3]: 5.89
inhibition [4]: inactive

COc1cc(OC)c(C(=O)/C=C/c2cn(-c3ccccc3)nc2-c2ccc3c(c2)OCO3)c(OC)c1
pIC50 [1]: 5.17
pIC50 [2]: 4.94
pIC50 [3]: 4.97
inhibition [4]: inactive

O=C(/C=C/c1cn(-c2ccccc2)nc1-c1ccncc1)c1cc[nH]c1
pIC50 [1]: 4.54
pIC50 [2]: 4.87
pIC50 [3]: 4.80
inhibition [4]: inactive

COc1ccc(C(=O)/C=C/c2cn(-c3ccccc3)nc2-c2ccsc2)cc1OC
pIC50 [1]: 5.54
pIC50 [2]: 5.55
pIC50 [3]: 5.80
inhibition [4]: inactive

COc1ccc(C(=O)/C=C/c2cn(-c3ccccc3)nc2-c2ccncc2)c(OC)c1OC
pIC50 [1]: 5.43
pIC50 [2]: 5.48
pIC50 [3]: 5.89
inhibition [4]: inactive

O=C(/C=C/c1cn(-c2ccccc2)nc1-c1cccnc1)c1ccc2c(c1)OCO2
pIC50 [1]: 5.17
pIC50 [2]: 5.25
pIC50 [3]: 5.74
inhibition [4]: inactive

O=C(/C=C/c1cn(-c2ccccc2)nc1-c1cccnc1)c1ccccn1
pIC50 [1]: 5.19
pIC50 [2]: 5.38
pIC50 [3]: 5.68
inhibition [4]: inactive
